Assay results: ChEMBL document CHEMBL1932994, “Structure-activity relationship studies of S1P agonists with a dihydronaphthalene scaffold” (Bioorg Med Chem Lett, 2012)

Columns and labels:
[1] = biological target: Sphingosine 1-phosphate receptor 1 (Homo sapiens, UniProt P21453); test: Agonist activity at human S1P1 receptor expressed in CHO cells assessed as induction of intracellular calcium level; assay type: functional, cell-based
Method in brief: (§1)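 Intracellular Ca²⁺ rise measured in CHO cells stably expressing human S1P₁ or S1P₃ receptor; EC₅₀ (nM) determined. Some values are the average of two assays.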

[2] = biological target: Sphingosine 1-phosphate receptor 3 (Homo sapiens, UniProt Q99500); test: Agonist activity at human S1P3 receptor expressed in CHO cells assessed as induction of intracellular calcium level; assay type: functional, cell-based; method in brief: as §1
Chain of Sphingosine 1-phosphate receptor 3 (Q99500 whole entry): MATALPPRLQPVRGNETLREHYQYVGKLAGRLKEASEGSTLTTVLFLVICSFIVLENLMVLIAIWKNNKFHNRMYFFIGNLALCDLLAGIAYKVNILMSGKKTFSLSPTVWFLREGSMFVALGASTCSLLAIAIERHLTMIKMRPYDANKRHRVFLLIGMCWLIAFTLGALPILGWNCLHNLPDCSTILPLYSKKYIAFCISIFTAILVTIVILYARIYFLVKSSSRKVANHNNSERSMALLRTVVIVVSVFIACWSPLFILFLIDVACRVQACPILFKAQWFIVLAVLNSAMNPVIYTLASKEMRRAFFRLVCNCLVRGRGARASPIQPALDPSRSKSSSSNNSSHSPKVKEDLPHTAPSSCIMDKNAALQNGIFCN

Mus musculus [3] = test: Immunomodulatory activity in po dosed mouse assessed as reduction in peripheral lymphocyte count measured after 24 hrs; assay type: functional
Method in brief: (§2)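 Mice dosed orally over a dose titration; peripheral blood lymphocytes counted 4 h or 24 h after dosing. Each point is the mean % decrease versus vehicle controls (n = 5 per group, treated and control). ED₅₀ (mg/kg) derived from the titration.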

[4] = Cmax in rat at 1 mg/kg, po; assay type: ADME, organism-based; design: dose 1 mg/kg, route oral; settings: in vivo
Plasma = test: Plasma concentration in rat at 1 mg/kg, po; assay type: ADME, organism-based; design: dose 1 mg/kg, route oral; settings: in vivo
[5] = Total clearance in rat at 1 mg/kg, iv; assay type: ADME, organism-based; design: dose 1 mg/kg, route intravenous; settings: in vivo
[6] = Half life in rat at 1 mg/kg, iv; assay type: ADME, organism-based; design: dose 1 mg/kg, route intravenous; settings: in vivo
[7] = Half life in rat at 1 mg/kg, po; assay type: ADME, organism-based; design: dose 1 mg/kg, route oral; settings: in vivo
[8] = Volume of distribution at steady state in rat at 1 mg/kg, iv; assay type: ADME, organism-based; design: dose 1 mg/kg, route intravenous; settings: in vivo, read-out: Vdss
[9] = Tmax in rat at 1 mg/kg, po; assay type: ADME, organism-based; design: dose 1 mg/kg, route oral; settings: in vivo
[10] = Oral bioavailability in rat at 1 mg/kg measured up to 24 hrs; assay type: ADME, organism-based; settings: in vivo
[11] = AUC (0 to infinity) in rat at 1 mg/kg, iv measured up to 24 hrs; assay type: ADME, organism-based; design: time infinity, dose 1 mg/kg, route intravenous; settings: plasma
[12] = AUC (0 to infinity) in rat at 1 mg/kg, po measured up to 24 hrs; assay type: ADME, organism-based; design: time infinity, dose 1 mg/kg, route oral; settings: plasma
Mus musculus [13] = test: Immunomodulatory activity in po dosed mouse assessed as reduction in peripheral lymphocyte count measured after 4 hrs; assay type: functional; method in brief: as §2
[14] = AUC (0 to infinity) in rat at 1 mg/kg, iv; assay type: ADME, organism-based; design: time infinity, dose 1 mg/kg, route intravenous; settings: plasma
[15] = AUC (0 to infinity) in rat at 1 mg/kg, po; assay type: ADME, organism-based; design: time infinity, dose 1 mg/kg, route oral; settings: plasma
[16] = Oral bioavailability in rat at 1 mg/kg; assay type: ADME, organism-based; settings: in vivo
CHO = test: Selectivity ratio of EC50 for human S1P3 receptor expressed in CHO cells to EC50 for S1P1 receptor expressed in CHO cells; assay type: cell-based
Method in brief: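 Ratio of EC₅₀ values from intracellular Ca²⁺ stimulation assays in CHO cells stably expressing human S1P₃ versus human S1P₁.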

Chain of Sphingosine 1-phosphate receptor 1 (P21453 whole entry): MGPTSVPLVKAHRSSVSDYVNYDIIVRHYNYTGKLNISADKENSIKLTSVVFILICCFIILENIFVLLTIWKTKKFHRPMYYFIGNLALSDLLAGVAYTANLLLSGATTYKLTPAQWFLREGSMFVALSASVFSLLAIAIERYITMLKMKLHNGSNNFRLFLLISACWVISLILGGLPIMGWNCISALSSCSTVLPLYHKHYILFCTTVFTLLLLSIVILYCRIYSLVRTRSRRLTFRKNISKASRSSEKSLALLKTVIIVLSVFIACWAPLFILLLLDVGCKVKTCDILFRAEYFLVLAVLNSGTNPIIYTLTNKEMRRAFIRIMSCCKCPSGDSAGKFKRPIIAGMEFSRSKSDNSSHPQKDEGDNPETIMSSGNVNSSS

SMILES | EC50 [1] | EC50 [2] | ED50 (Mus musculus [3]) | ED50 (Mus musculus [13]) | further results
CC1=C(CN2CC(C(=O)O)C2)CCc2cc(OCCCc3ccc(F)cc3)ccc21.Cl | 0.84 nM | 3200 nM | 0.25 mg/kg | 0.055 mg/kg | AUC(0-inf) [14]: 5400 ng·h/mL; AUC(0-inf) [15]: 5700 ng·h/mL; Cmax [4]: 159 ng/mL; Cp (Plasma): 88 ng/mL; clearance [5]: 3.2 mL/min/kg; half-life [6]: 21 h; half-life [7]: 24 h; Vd [8]: 5.3 L/kg; bioavailability [16]: 106%; Tmax [9]: 4.7 h
CC1=C(CN2CC(C(=O)O)C2)CCc2cc(OCCCCc3ccccc3)ccc21 |  |  |  |  | AUC(0-inf) [15]: 3800 ng·h/mL; Cp (Plasma): 53 ng/mL; half-life [7]: 17 h; bioavailability [16]: 85%; Tmax [9]: 4.7 h
CC1=C(CN2CC(C(=O)O)C2)CCc2cc(OCCCc3ccccc3F)ccc21.Cl | 2.7 nM | 2900 nM | 0.75 mg/kg | 0.13 mg/kg | 
CC1=C(CN2CC(C(=O)O)C2)CCc2cc(OCCCc3cccc(F)c3)ccc21.Cl | 4 nM | 3900 nM | 0.69 mg/kg | 0.15 mg/kg | 
CC1=C(CN2CC(C(=O)O)C2)CCc2cc(OCC(C)Cc3ccccc3)ccc21.Cl (racemic) | 0.66 nM | 20800 nM |  | 0.19 mg/kg | 
CC1=C(CN2CC(C(=O)O)C2)CCc2cc(OCCCc3ccccc3)ccc21.Cl | 3 nM | 5000 nM |  | 0.4 mg/kg | 
CC1=C(CN2CC(C(=O)O)C2)CCc2cc(OCCC(C)c3ccccc3)ccc21.Cl (racemic) | 0.6 nM | 22000 nM |  | > 0.3 mg/kg | 
CC1=C(CN2CC(C(=O)O)C2)CCc2cc(OCC(C)(C)Cc3ccccc3)ccc21 | 20 nM | > 30000 nM |  |  | 
CC1=C(CN2CC(C(=O)O)C2)CCc2cc(OC(C)CCc3ccccc3)ccc21 (stereo unspecified) | 20 nM | 14000 nM |  |  | 

Second part, led by results:

EC50 [1] | EC50 [2] | SMILES | ED50 (Mus musculus [3]) | ED50 (Mus musculus [13]) | further results
0.37 nM | 9450 nM | CC1=C(CN2CC(C(=O)O)C2)CCc2cc(OC[C@@H](C)Cc3ccc(F)cc3)ccc21.Cl | 0.22 mg/kg |  | Cmax [4]: 103 ng/mL; Cp (Plasma): 69 ng/mL; clearance [5]: 4 mL/min/kg; half-life [6]: 19 h; half-life [7]: 57 h; Vd [8]: 5.7 L/kg; Tmax [9]: 4.7 h; bioavailability [10]: 75%; AUC(0-inf) [11]: 2600 ng·h/mL; AUC(0-inf) [12]: 2000 ng·h/mL
1.1 nM | 29300 nM | CC[C@H](COc1ccc2c(c1)CCC(CN1CC(C(=O)O)C1)=C2C)Cc1ccc(F)cc1.Cl | 0.77 mg/kg |  | 
0.55 nM | 8200 nM | CC1=C(CN2CC(C(=O)O)C2)CCc2cc(OC[C@@H](C)Cc3ccc(Cl)cc3)ccc21.Cl | 0.095 mg/kg |  | Ratio EC50 (CHO): 15000; AUC(0-inf) [14]: 9000 ng·h/mL; AUC(0-inf) [15]: 5500 ng·h/mL; Cmax [4]: 184 ng/mL; Cp (Plasma): 87 ng/mL; clearance [5]: 2 mL/min/kg; half-life [6]: 27 h; half-life [7]: 20 h; Vd [8]: 3.9 L/kg; bioavailability [16]: 62%; Tmax [9]: 4.7 h
4.5 nM | > 30000 nM | CC1=C(CN2CC(C(=O)O)C2)CCc2cc(OC[C@H](Cc3ccc(F)cc3)C(C)C)ccc21.Cl | 0.68 mg/kg |  | 
0.85 nM | 11000 nM | CC1=C(CN2CC(C(=O)O)C2)CCc2cc(OC[C@H](C)Cc3ccc(F)cc3)ccc21.Cl | 0.55 mg/kg |  | 
